Converted amounts (≈) assume the structure as drawn. The source made the active and inactive calls. No cut-off for these calls is given here.
How the values were obtained:
[1] = tested on: Aspergillus flavus; test: Antifungal activity against Aspergillus flavus ATCC 11495 after 24 hrs by microdilution technique; assay type: functional
[2] = tested on: Aspergillus flavus; test: Antifungal activity against Aspergillus flavus ATCC 11495 at 10 mg/disc after 48 hrs by disc-diffusion method; assay type: functional
Outline: (§1)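 Disc diffusion per Bauer method under NCCLS conditions on nutrient agar/Mueller-Hinton agar. Compound dissolved in sterile DMSO at 10 mg/mL, filtered 0.2 µm, stored frozen at -15 °C; 10 mg/disc in DMSO applied. DMSO control. Inhibition zone diameter measured in mm after 48 h incubation at 28 °C.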

[3] = tested on: Candida albicans; test: Antifungal activity against Candida albicans ATCC 26555 after 24 hrs by microdilution technique; assay type: functional
Outline: (§2)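 MIC by agar microdilution on Mueller-Hinton agar per NCCLS 1997. Bacteria subcultured overnight at 37 °C on MHA, Candida on SDA at 35 °C for 24-48 h, each passaged at least twice. Incubated 37 °C in humid chamber, read after 24 h.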

[4] = tested on: Candida albicans; test: Antifungal activity against Candida albicans ATCC 26555 at 10 mg/disc after 48 hrs by disc-diffusion method; assay type: functional; outline: as §1
[5] = tested on: Escherichia coli; test: Antibacterial activity against Escherichia coli ATCC 11775 after 24 hrs by microdilution technique; assay type: functional; outline: as §2
[6] = tested on: Escherichia coli; test: Antibacterial activity against Escherichia coli ATCC 11775 at 10 mg/disc after 48 hrs by disc-diffusion method; assay type: functional, DSM 30083 = JCM 1649; outline: as §1
[7] = tested on: Bacillus cereus; test: Antibacterial activity against Bacillus cereus ATCC 14579 after 24 hrs by microdilution technique; assay type: functional; outline: as §2
[8] = tested on: Bacillus cereus; test: Antibacterial activity against Bacillus cereus ATCC 14579 at 10 mg/disc after 48 hrs by disc-diffusion method; assay type: functional; outline: as §1
[9] = tested on: Staphylococcus aureus; test: Antibacterial activity against Staphylococcus aureus ATCC 12600 after 24 hrs by microdilution technique; assay type: functional; outline: as §2
[10] = tested on: Staphylococcus aureus; test: Antibacterial activity against Staphylococcus aureus ATCC 12600 at 10 mg/disc after 48 hrs by disc-diffusion method; assay type: functional; outline: as §1

Compound: Cc1cc(C)n(-c2nc(=S)[nH]c(-c3ccc(Br)cc3)c2C#N)n1
- MIC [1]: inactive
- diameter of the inhibition zone (DIZ) [2]: inactive
- MIC [3]: inactive
- diameter of the inhibition zone (DIZ) [4]: inactive
- MIC ([5]; DSM 30083 = JCM 1649, 24 h): 32 µg/mL (≈ 82.8 µM)
- diameter of the inhibition zone (DIZ) [6]: 11 mm
- MIC ([7]; ATCC 14579, 24 h): 32 µg/mL (≈ 82.8 µM)
- diameter of the inhibition zone (DIZ) [8]: 12 mm
- MIC ([9]; ATCC 12600, 24 h): 32 µg/mL (≈ 82.8 µM)
- diameter of the inhibition zone (DIZ) [10]: 12 mm

Compound: N#Cc1c(-c2ccc(Br)cc2)[nH]c(=S)n2ncnc12
- MIC ([1]; ATCC 11495, 24 h): 256 µg/mL (≈ 771 µM)
- diameter of the inhibition zone (DIZ) [2]: 7 mm
- MIC ([3]; ATCC 26555, 24 h): 128 µg/mL (≈ 385 µM)
- diameter of the inhibition zone (DIZ) [4]: 8 mm
- MIC ([5]; DSM 30083 = JCM 1649, 24 h): 128 µg/mL (≈ 385 µM)
- diameter of the inhibition zone (DIZ) [6]: 7 mm
- MIC ([7]; ATCC 14579, 24 h): 128 µg/mL (≈ 385 µM)
- diameter of the inhibition zone (DIZ) [8]: 5 mm
- MIC ([9]; ATCC 12600, 24 h): 128 µg/mL (≈ 385 µM)
- diameter of the inhibition zone (DIZ) [10]: 6 mm

Compound: N#Cc1c(-c2ccc(F)cc2)[nH]c(=S)n2nnnc12
- MIC [1]: inactive
- diameter of the inhibition zone (DIZ) [2]: inactive
- MIC [3]: inactive
- diameter of the inhibition zone (DIZ) [4]: inactive
- MIC ([5]; DSM 30083 = JCM 1649, 24 h): 32 µg/mL (≈ 118 µM)
- diameter of the inhibition zone (DIZ) [6]: 13 mm
- MIC ([7]; ATCC 14579, 24 h): 32 µg/mL (≈ 118 µM)
- diameter of the inhibition zone (DIZ) [8]: 15 mm
- MIC ([9]; ATCC 12600, 24 h): 16 µg/mL (≈ 58.8 µM)
- diameter of the inhibition zone (DIZ) [10]: 15 mm

Compound: N#Cc1c(NN)nc(=S)[nH]c1-c1ccc(Br)cc1
- MIC [1]: inactive
- diameter of the inhibition zone (DIZ) [2]: inactive
- MIC [3]: inactive
- diameter of the inhibition zone (DIZ) [4]: inactive
- MIC ([5]; DSM 30083 = JCM 1649, 24 h): 64 µg/mL (≈ 199 µM)
- diameter of the inhibition zone (DIZ) [6]: 11 mm
- MIC ([7]; ATCC 14579, 24 h): 64 µg/mL (≈ 199 µM)
- diameter of the inhibition zone (DIZ) [8]: 11 mm
- MIC ([9]; ATCC 12600, 24 h): 64 µg/mL (≈ 199 µM)
- diameter of the inhibition zone (DIZ) [10]: 13 mm

Compound: N#Cc1c(-c2ccc(F)cc2)[nH]c(=S)n2c(=S)[nH]nc12
- MIC [1]: inactive
- diameter of the inhibition zone (DIZ) [2]: inactive
- MIC ([3]; ATCC 26555, 24 h): 32 µg/mL (≈ 105 µM)
- diameter of the inhibition zone (DIZ) [4]: 12 mm
- MIC ([5]; DSM 30083 = JCM 1649, 24 h): 64 µg/mL (≈ 211 µM)
- diameter of the inhibition zone (DIZ) [6]: 11 mm
- MIC ([7]; ATCC 14579, 24 h): 64 µg/mL (≈ 211 µM)
- diameter of the inhibition zone (DIZ) [8]: 11 mm
- MIC [9]: inactive
- diameter of the inhibition zone (DIZ) [10]: inactive

Compound: N#Cc1c(-c2ccc(Br)cc2)[nH]c(=S)n2c(=O)[nH]nc12
- MIC [1]: inactive
- diameter of the inhibition zone (DIZ) [2]: inactive
- MIC [3]: inactive
- diameter of the inhibition zone (DIZ) [4]: inactive
- MIC ([5]; DSM 30083 = JCM 1649): inactive
- diameter of the inhibition zone (DIZ) ([6]; DSM 30083 = JCM 1649): inactive
- MIC [7]: inactive
- diameter of the inhibition zone (DIZ) [8]: inactive
- MIC ([9]; ATCC 12600, 24 h): 64 µg/mL (≈ 184 µM)
- diameter of the inhibition zone (DIZ) [10]: 11 mm

Compound: Cc1nc2c(C#N)c(-c3ccc(F)cc3)[nH]c(=S)n2n1
- MIC ([1]; ATCC 11495, 24 h): 256 µg/mL (≈ 897 µM)
- diameter of the inhibition zone (DIZ) [2]: 7 mm
- MIC ([3]; ATCC 26555, 24 h): 128 µg/mL (≈ 449 µM)
- diameter of the inhibition zone (DIZ) [4]: 8 mm
- MIC ([5]; DSM 30083 = JCM 1649, 24 h): 128 µg/mL (≈ 449 µM)
- diameter of the inhibition zone (DIZ) [6]: 7 mm
- MIC ([7]; ATCC 14579, 24 h): 128 µg/mL (≈ 449 µM)
- diameter of the inhibition zone (DIZ) [8]: 5 mm
- MIC ([9]; ATCC 12600, 24 h): 128 µg/mL (≈ 449 µM)
- diameter of the inhibition zone (DIZ) [10]: 7 mm

Compound: COc1ccc(/C=N/Nc2nc(=S)[nH]c(-c3ccc(Br)cc3)c2C#N)cc1
- MIC ([1]; ATCC 11495, 24 h): 32 µg/mL (≈ 72.7 µM)
- diameter of the inhibition zone (DIZ) [2]: 14 mm
- MIC ([3]; ATCC 26555, 24 h): 32 µg/mL (≈ 72.7 µM)
- diameter of the inhibition zone (DIZ) [4]: 16 mm
- MIC ([5]; DSM 30083 = JCM 1649, 24 h): 32 µg/mL (≈ 72.7 µM)
- diameter of the inhibition zone (DIZ) [6]: 12 mm
- MIC ([7]; ATCC 14579, 24 h): 32 µg/mL (≈ 72.7 µM)
- diameter of the inhibition zone (DIZ) [8]: 16 mm
- MIC ([9]; ATCC 12600, 24 h): 32 µg/mL (≈ 72.7 µM)
- diameter of the inhibition zone (DIZ) [10]: 18 mm

Compound: N#Cc1c(-c2ccc(Br)cc2)[nH]c(=S)n2c(=O)c(=O)[nH]nc12
- MIC ([1]; ATCC 11495, 24 h): 16 µg/mL (≈ 42.5 µM)
- diameter of the inhibition zone (DIZ) [2]: 17 mm
- MIC [3]: inactive
- diameter of the inhibition zone (DIZ) [4]: inactive
- MIC ([5]; DSM 30083 = JCM 1649): inactive
- diameter of the inhibition zone (DIZ) ([6]; DSM 30083 = JCM 1649): inactive
- MIC [7]: inactive
- diameter of the inhibition zone (DIZ) [8]: inactive
- MIC ([9]; ATCC 12600, 24 h): 32 µg/mL (≈ 85.1 µM)
- diameter of the inhibition zone (DIZ) [10]: 13 mm

Compound: Cc1cc(C)n(-c2nc(=S)[nH]c(-c3ccc(F)cc3)c2C#N)n1
- MIC [1]: inactive
- diameter of the inhibition zone (DIZ) [2]: inactive
- MIC [3]: inactive
- diameter of the inhibition zone (DIZ) [4]: inactive
- MIC ([5]; DSM 30083 = JCM 1649, 24 h): 32 µg/mL (≈ 98.3 µM)
- diameter of the inhibition zone (DIZ) [6]: 11 mm
- MIC ([7]; ATCC 14579, 24 h): 32 µg/mL (≈ 98.3 µM)
- diameter of the inhibition zone (DIZ) [8]: 12 mm
- MIC ([9]; ATCC 12600, 24 h): 32 µg/mL (≈ 98.3 µM)
- diameter of the inhibition zone (DIZ) [10]: 13 mm

Compound: COc1cc(-c2[nH]c(=S)nc(N/N=C/c3ccc(F)cc3)c2C#N)cc(OC)c1OC
- MIC ([1]; ATCC 11495, 24 h): 32 µg/mL (≈ 72.8 µM)
- diameter of the inhibition zone (DIZ) [2]: 15 mm
- MIC ([3]; ATCC 26555, 24 h): 32 µg/mL (≈ 72.8 µM)
- diameter of the inhibition zone (DIZ) [4]: 16 mm
- MIC ([5]; DSM 30083 = JCM 1649, 24 h): 32 µg/mL (≈ 72.8 µM)
- diameter of the inhibition zone (DIZ) [6]: 12 mm
- MIC ([7]; ATCC 14579, 24 h): 32 µg/mL (≈ 72.8 µM)
- diameter of the inhibition zone (DIZ) [8]: 17 mm
- MIC ([9]; ATCC 12600, 24 h): 32 µg/mL (≈ 72.8 µM)
- diameter of the inhibition zone (DIZ) [10]: 19 mm

— ChEMBL document CHEMBL2434844, “Synthesis, antimicrobial, antioxidant activities of novel 6-aryl-5-cyano thiouracil derivatives” (Eur J Med Chem, 2013)
